Assay results taken from article PMC9643279 (Acta Pharmaceutica Sinica. B, 2022).
One block for each compound: values may come before it.

Experiments:
PGK1 [1] = target: T1, PGK1 (Homo sapiens, UniProt P00558); experiment: PGK1 and GAPDH coupled enzyme assay, IC50 determination; format: biochemical
T1 sequence (P00558 1-417): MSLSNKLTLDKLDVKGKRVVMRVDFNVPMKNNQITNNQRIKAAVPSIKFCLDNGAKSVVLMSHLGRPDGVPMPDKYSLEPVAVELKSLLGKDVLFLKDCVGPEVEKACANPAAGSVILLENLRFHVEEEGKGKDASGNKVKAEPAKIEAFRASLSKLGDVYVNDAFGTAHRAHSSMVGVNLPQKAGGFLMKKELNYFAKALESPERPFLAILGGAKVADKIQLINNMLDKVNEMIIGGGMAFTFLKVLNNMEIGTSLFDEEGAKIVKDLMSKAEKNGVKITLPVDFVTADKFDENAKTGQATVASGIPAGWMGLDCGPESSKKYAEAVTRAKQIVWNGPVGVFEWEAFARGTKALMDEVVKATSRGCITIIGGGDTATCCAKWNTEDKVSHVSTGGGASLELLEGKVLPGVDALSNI
How it was run: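 His-tagged PGK1 was expressed from pET28a in E. coli BL21(DE3) pLysS (0.4 mmol/L IPTG, 3 h) and nickel-purified. PGK1 at 0.4 nmol/L was preincubated with test compound (DMSO, various concentrations) for 10 min at room temperature with shaking. OD340 was read every 15 s for 15 min at 37 °C; V0 came from the first 3 min, and inhibition was expressed as % of the DMSO V0.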

PGK1 [2] = settings: read-out: IC50 (reported); reported as a PGK1 inhibitor; cited from earlier work
[3] = system: LPS-induced IL-1β, IL-6, TNFα; settings: cited from earlier work; for pro-inflammatory cytokine production: PKM2-targeted compounds
PGK1 [4] = target: T1, PGK1; experiment: Protein thermal shift assay; format: binding; settings: Figs. S1I-J
How it was run: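 Recombinant PGK1 at 3 μmol/L was mixed with 5× SYPRO Orange and test compound or DMSO in 20 μL of 50 mmol/L HEPES pH 7.4, 150 mmol/L NaCl, 1 mmol/L DTT. Fluorescence was followed during thermal melting in a real-time PCR instrument, and Tm was derived with the instrument's thermal-shift software.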

PGK1 [5] = target: T1, PGK1; experiment: Steady-state kinetic assay in the presence of gradient compound concentrations; format: biochemical

IC50 (PGK1 [1]): 1960 nM
SMILES: CC(C)[C@H](CO)Nc1nc(Nc2cccc(Cl)c2)c2ncn(C(C)C)c2n1 [purvalanol A]
IC50 (PGK1 [2]): 2500 nM

IC50 (PGK1 [1]): 6720 nM
SMILES: c1cc(-c2cnn3cc(-c4ccc(OCCN5CCCCC5)cc4)cnc23)ccn1 [dorsomorphin]

PGK1 thermal stability (PGK1 [4]): stabilized
IC50 (PGK1 [1]): 2300 nM
Ki (PGK1 [5]; Ki, ATP competitive, varying ATP, saturating 3-PG, competitive model): 2590 ± 10 nM
mode of inhibition versus ATP (PGK1 [5]; Km of ATP increases, Vmax unchanged): ATP competitive inhibitor
mode of inhibition versus 3-PG (PGK1 [5]; Vmax decreases, Km of 3-PG unchanged): noncompetitive inhibition
SMILES: CCOC(=O)c1nc2cc(Cl)c(Cl)cc2nc1N1CCCN(C(=O)CC)CC1 [LTP-10, ethyl 6,7-dichloro-3-(4-propionyl-1,4-diazepan-1-yl)quinoxaline-2-carboxylate]

Continued, compound first:

SMILES: OCC1OC(O)CC(O)C1O (stereo not shown) [Compound 2-DG]
LPS-induced IL-1β ([3]; previous studies): blocks
transcription of IL-6 and TNFα ([3]; previous studies): unaffected

SMILES: CN(C)C(=O)CCSC(SCCC(=O)O)c1cccc(/C=C/c2ccc3ccc(Cl)cc3n2)c1 (stereo not shown) [MK-571]
IC50 (PGK1 [1]): 25200 nM

SMILES: Nc1cccc(S(=O)(=O)N2CCCN(S(=O)(=O)c3ccc4c(c3)OCCO4)CC2)c1 [DASA-58]
pro-inflammatory cytokine production [3]: only inhibit IL-1β production

SMILES: Cn1c2cc([S+](C)[O-])sc2c2cnn(Cc3cccc(N)c3)c(=O)c21 (stereo not shown) [TEPP-46]
pro-inflammatory cytokine production [3]: only inhibit IL-1β production
